The source of these data is ChEMBL document CHEMBL1221269, “Synthesis of 3,3-diindolyl oxyindoles efficiently catalysed by FeCl3 and their in vitro evaluation for anticancer activity” (Bioorg Med Chem Lett, 2010).

Each structure is given as a SMILES string. Calls of active or inactive are those of the source. The rule behind the calls is not given here.

Holding throughout (type): functional, cell-based
One experiment deals with A549. The experiment can be described thus: Cytotoxicity against human A549 cells after 48 hrs by MTT assay. The note with it: A549, 48 h. Summed up: (§1)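 Cells seeded at 2.0×10^4 per well in 96-well plates, exposed to a range of test concentrations for 48 h. Medium then replaced with fresh medium containing MTT at 100 µg/mL for 2–3 h. Formazan dissolved in DMSO, OD read at 540 nm with 620 nm reference. Viability taken as treated vs untreated absorbance. IC50 in µM, mean of three separate experiments. Highest concentration tested 100 µM.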

A further experiment deals with SK-N-SH. In words: Cytotoxicity against human SK-N-SH cells after 48 hrs by MTT assay. In a few lines:
as §1
(Formazan colour is commonly taken as a measure of viable cells.)

Experiment [1] deals with MCF7. In words: Cytotoxicity against human MCF7 cells after 48 hrs by MTT assay. Particulars: MCF7, 48 h. Summed up: as §1
In the next experiment the test system is HepG2. The experiment can be described thus: Cytotoxicity against human HepG2 cells after 48 hrs by MTT assay. The note with it: HepG2, 48 h. Summed up: as §1
Another experiment has as its system DU-145. In words: Cytotoxicity against human DU145 cells after 48 hrs by MTT assay. The note with it: DU-145, 48 h. Summed up: as §1
The subject of experiment [2] is MCF7. In words: Cytotoxicity against human MCF7 cells at up to 100 uM after 48 hrs by MTT assay. Summed up: as §1

In general, IC50 refers to the point on the concentration scale where inhibition reaches its midpoint. High values mean a need for much substance, low ones inhibition by little substance. Consider `COc1ccc2c(C3(c4c[nH]c5cc(OC)ccc45)C(=O)Nc4ccccc43)c[nH]c2c1`, for which the IC50 amounted to 7.8 µM in the experiment with A549; 13.6 µM with SK-N-SH; 45.4 µM in the experiment on MCF7 [1]; 12 µM with HepG2; 1.2 µM in the experiment on DU-145.

Consider `O=C1Nc2ccccc2C1(c1c[nH]c2ccccc12)c1c[nH]c2ccccc12`, for which the IC50 stood at 8.6 µM in the experiment on A549; 11.3 µM in the experiment on SK-N-SH; 49.8 µM with MCF7 [1]; 20.4 µM in the experiment on HepG2; 8.7 µM with DU-145.

For `COc1ccc2[nH]cc(C3(c4c[nH]c5ccc(OC)cc45)C(=O)Nc4ccc(F)cc43)c2c1`, the IC50 in the experiment on A549 came to 10.6 µM; in the experiment on SK-N-SH, 7 µM; with HepG2 it was 36.6 µM; with DU-145 it was 3.6 µM. Further, the result in the experiment with MCF7 [2] was inactive.

Regarding `COc1cccc2[nH]cc(C3(c4c[nH]c5cccc(OC)c45)C(=O)Nc4ccccc43)c12`, the IC50 in the experiment with A549 was 15.3 µM; in the experiment with SK-N-SH, 4.7 µM; with MCF7 [1] it was 14.1 µM; with HepG2 it was 9 µM; with DU-145 it was 5 µM.

`O=C1Nc2ccc(F)cc2C1(c1c[nH]c2ccc(Br)cc12)c1c[nH]c2ccc(Br)cc12`: the IC50 in the experiment with A549 came out at 10.3 µM; with SK-N-SH, 2.8 µM; with MCF7 [1] it was 12.8 µM; with HepG2 it was 12.8 µM; with DU-145, 16.3 µM.

For the compound `O=C1Nc2ccccc2C1(c1c[nH]c2ccc(Br)cc12)c1c[nH]c2ccc(Br)cc12`, the half-maximal inhibitory concentration (IC50) is 8 µM in the experiment with A549; 13.2 µM in the experiment with SK-N-SH; 46.8 µM with MCF7 [1]; 15.8 µM in the experiment with HepG2; 3.6 µM in the experiment with DU-145.

Take `COc1ccc2c(C3(c4c[nH]c5cc(OC)ccc45)C(=O)Nc4ccc(F)cc43)c[nH]c2c1`: the IC50 in the experiment on A549 worked out at 14.4 µM; in the experiment with SK-N-SH it was 4.1 µM; with MCF7 [1], 12 µM; in the experiment with HepG2, 16 µM; with DU-145, 13.1 µM.

For `O=C1Nc2ccc(F)cc2C1(c1c[nH]c2ccc(Cl)cc12)c1c[nH]c2ccc(Cl)cc12`, the concentration for half-maximal inhibition (IC50) was 12.1 µM in the experiment on A549; 8.5 µM with SK-N-SH; 24.8 µM in the experiment on MCF7 [1]; 16.6 µM in the experiment with HepG2; 19.6 µM with DU-145.

With `COc1cccc2[nH]cc(C3(c4c[nH]c5cccc(OC)c45)C(=O)Nc4ccc(F)cc43)c12`, the IC50 in the experiment on A549 amounted to 7.8 µM; in the experiment on SK-N-SH it was 12.1 µM; in the experiment on MCF7 [1], 7.5 µM; with HepG2 it was 18 µM; in the experiment with DU-145 it was 9.4 µM.

Take `COc1ccc2[nH]cc(C3(c4c[nH]c5ccc(OC)cc45)C(=O)Nc4ccccc43)c2c1`: the IC50 in the experiment on A549 is 11.2 µM; with SK-N-SH it was 3.9 µM; in the experiment with MCF7 [1], 33.6 µM; with HepG2 it was 30.2 µM; in the experiment with DU-145, 2.2 µM.

Regarding `O=C1Nc2ccccc2C1(c1c[nH]c2ccc([N+](=O)[O-])cc12)c1c[nH]c2ccc([N+](=O)[O-])cc12`, the IC50 with A549 came to 10.3 µM; with SK-N-SH it was 11.8 µM; in the experiment on HepG2, 23.4 µM; in the experiment on DU-145, 8 µM. In the experiment with MCF7 [2], the result was inactive.

`Cn1cc(C2(c3cn(C)c4ccccc34)C(=O)Nc3ccccc32)c2ccccc21`: the IC50 is 10.1 µM in the experiment with A549, 5.1 µM in the experiment with SK-N-SH, 12 µM with HepG2 and 5.6 µM in the experiment on DU-145. The outcome with MCF7 [2] was inactive.

For `O=C1Nc2ccc(F)cc2C1(c1c[nH]c2ccccc12)c1c[nH]c2ccccc12`, the IC50 with A549 worked out at 12.7 µM; in the experiment with SK-N-SH it was 67.3 µM; with MCF7 [1], 23.6 µM; with HepG2, 6.6 µM; in the experiment on DU-145, 12.8 µM.

As for `O=C1Nc2ccc(F)cc2C1(c1c[nH]c2ccc([N+](=O)[O-])cc12)c1c[nH]c2ccc([N+](=O)[O-])cc12`, the IC50 in the experiment on A549 was 7.7 µM; in the experiment with SK-N-SH it was 6.8 µM; in the experiment with HepG2, 23.8 µM; in the experiment with DU-145 it was 7.5 µM. Also, the result with MCF7 [2] was inactive.

Regarding `O=C1Nc2ccccc2C1(c1c[nH]c2ccc(Cl)cc12)c1c[nH]c2ccc(Cl)cc12`, the IC50 in the experiment on A549 is 8.3 µM; in the experiment on SK-N-SH, 9.4 µM; in the experiment with HepG2, 14.6 µM; in the experiment with DU-145, 8.1 µM. Further, in the experiment on MCF7 [2], the result was inactive.

With `Cn1cc(C2(c3cn(C)c4ccccc34)C(=O)Nc3ccc(F)cc32)c2ccccc21`, the IC50 in the experiment on A549 came out at 17.5 µM; with SK-N-SH it was 6.5 µM; with MCF7 [1] it was 9.2 µM; in the experiment on HepG2, 13 µM; in the experiment on DU-145, 11 µM.
